The values below come from PubChem BioAssay.

Broadly, the inhibition is the change of the read-out against control, counted positive when it falls.

A short description of assay [1]: inhibitors of TNFa-induced NFkB p65 translocation, primary screen, imaging, HUVEC, MLSMR starter and 10KST1 sets (AID 438;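 active = inhibition above 20% together with a positive visual image hit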;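 also: compound added about 3h40 before a 20 min TNFalpha stimulation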;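 as to inhibition: signal is the nuclear over cytoplasmic p65 intensity ratio per well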). Particulars: HUVEC TNFa-induced p65 nuclear translocation; cell count: measured here: nuclei count (cytotoxicity indicator), at 2.08 µM; inhibition: at 2 µM, stronger effect = higher value, 0% TNFa-plus-vehicle, 100% no-TNFa wells.
A short description of assay [2]: reduction of polyQ htt aggregates in cells – imaging, exon1htt(103Q)mCFP cells, high-content imaging, primary screen (AID 483;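 active = visual image review flags a hit and inhibition of aggregation exceeds 20%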;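 also: compound exposure lasted 3 days before fixation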;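 as to nuclei count: percent of the per-plate median nuclei count of sample wells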). Conditions: exon1htt(103Q)mCFP cell line, aggregate imaging, at 2 µM; inhibition of aggregation: stronger effect = higher value; nuclei count: measured here: cell count, toxicity.
The nature of assay [3]: endothelial E-selectin expression blockers – imaging, HUVEC, immunofluorescence, MLSMR starter and 10KST1 sets, primary screen (AID 487;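 active = visually confirmed hit in the image check and inhibition above 20%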;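 as to inhibition: signal is fraction of cell area covered by stained E-selectin grains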;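 as to nuclei count: 100% = median nuclei count of all wells on the same plate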). Particulars: HUVEC TNFalpha-induced E-selectin immunofluorescence imaging, at 2 µM; inhibition: stronger effect = higher value; nuclei count: measured here: cell number, toxicity.
Assay [4] deals with Voltage-gated potassium channel subunit beta-2 (Rattus norvegicus) (UniProt P62483). Kind of assay: inhibitors of rat Kvbeta2 reductase activity – biochemical, NADPH fluorescence, primary screen (AID 622;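 active = fluorescence slope higher than the sample average by over 3 SD, cut at about -0.22 in these data, passing the limit was not always enough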;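 also: slope of raw intensity against log time taken from 70 to 1610 s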). Conditions: recombinant KvBeta, 4-cyanobenzaldehyde reduction, at 10 µM, stronger effect = higher value.
Assay [5] has the same target. Nature of the assay: enhancers of rat Kvbeta2 NADPH turnover – biochemical, NADPH fluorescence, primary screen (AID 623;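 active = NADPH fluorescence slope more negative than the mean of all samples by about 3 SD, 99.7% confidence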;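 also: fluorescence intensity change per second fitted from 20 to 320 s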). Conditions: Recombinant KvBeta, NADPH fluorescence decrease slope, 10 min; at 10 µM; stronger effect = lower value.
In assay [6] the target is Muscarinic acetylcholine receptor M4 (Homo sapiens) (UniProt P08173). Nature of the assay: M4-linked GIRK flux change, two-sided – cell-based, HEK293 M4/GIRK, thallium flux, BTC-AM, M4 allosteric agonist project, primary screen (AID 625;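 active = fluorescence slope after compound addition differing from the mean of all tested samples at 99.7% confidence, mostly higher but some lower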;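 also: thallium influx through GIRK channels coupled to M4 in HEK293 cells with BTC-AM dye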). Conditions: at 10 µM, actives lie on both sides. The essentials:
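Material: HEK293 cells with M4 receptor and GIRK channels; Times: cells overnight at 37 °C, BTC-AM loading 1 h, reads 2 min total; Technique: kinetic BTC-AM fluorescence sampled at 1 Hz, 10 s pre-addition baseline; Read-out basis: slope over 15–24 s of trace normalized to starting intensity; Controls: carbachol positive, DMSO negative.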

A short description of assay [7]: blockers of RIG-like receptor reporter activation – cell-based, Sendai virus stimulus, luciferase, 10K MLSCN set, TLR/RLR signaling modifier project, primary screen (AID 602276;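 active = inhibition at or above 50% at 10 µM; inactive = inhibition below 50%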;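 also: firefly luciferase from ISG56 promoter only with Renilla not read in this screen; 0% = Sendai virus plus DMSO and 100% = medium plus DMSO without virus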). Particulars: HEK293 RL24 IRF3 luciferase reporter, at 10 µM, stronger effect = higher value. (A reporter such as luciferase makes a cellular process visible.)
The nature of assay [8]: TLR3 IRF3 reporter activation blockers – cell-based, poly I:C stimulus, luciferase, 10K MLSCN set, primary screen (AID 602277). Particulars: HEK293-TLR3 RL24 IRF3 luciferase reporter, at 10 µM, stronger effect = higher value.

Active and inactive are the calls of the source.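 The calls were made as follows, unless noted: active = inhibition of the reporter signal at or above 50%; inactive = inhibition below 50%.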

Sequence of Voltage-gated potassium channel subunit beta-2 (Rattus norvegicus) (P62483 whole entry, looked up): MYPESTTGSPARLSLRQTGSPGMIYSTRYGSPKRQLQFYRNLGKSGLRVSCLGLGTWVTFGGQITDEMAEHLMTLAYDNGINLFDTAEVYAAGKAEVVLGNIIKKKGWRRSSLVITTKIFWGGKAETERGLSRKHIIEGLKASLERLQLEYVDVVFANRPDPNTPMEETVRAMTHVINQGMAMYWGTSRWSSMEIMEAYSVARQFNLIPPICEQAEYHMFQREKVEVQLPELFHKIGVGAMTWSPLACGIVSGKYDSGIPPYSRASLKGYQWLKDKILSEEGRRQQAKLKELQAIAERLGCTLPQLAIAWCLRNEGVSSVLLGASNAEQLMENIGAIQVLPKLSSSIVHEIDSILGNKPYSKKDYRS
Sequence of Muscarinic acetylcholine receptor M4 (Homo sapiens) (P08173 whole entry, looked up): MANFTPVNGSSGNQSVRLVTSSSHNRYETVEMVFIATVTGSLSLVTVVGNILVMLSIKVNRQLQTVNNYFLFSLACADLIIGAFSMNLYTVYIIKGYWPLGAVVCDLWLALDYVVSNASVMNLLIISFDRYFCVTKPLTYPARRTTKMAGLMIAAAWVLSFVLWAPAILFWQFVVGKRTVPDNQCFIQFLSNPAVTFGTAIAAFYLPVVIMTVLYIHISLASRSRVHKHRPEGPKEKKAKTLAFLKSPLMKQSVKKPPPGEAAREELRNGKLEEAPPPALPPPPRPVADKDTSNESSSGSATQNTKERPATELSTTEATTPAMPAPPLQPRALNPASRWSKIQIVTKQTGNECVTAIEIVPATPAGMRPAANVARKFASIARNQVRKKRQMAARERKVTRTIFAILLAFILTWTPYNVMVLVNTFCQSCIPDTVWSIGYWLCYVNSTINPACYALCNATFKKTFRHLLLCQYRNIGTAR

Turning to `COCCCNC(=O)CCc1nc2cccnc2n1Cc1ccc(OC)cc1`, the cell count in assay [1] was 462. In addition, the inhibition is 4.3% (inactive) in assay [1], -16.4% (inactive) in assay [3], 14.4% (inactive) in assay [7] and 1.17% (inactive) in assay [8]. Also, the inhibition of aggregation in assay [2] was -13.4% (inactive). For the same compound, the nuclei count was 124% in assay [2] and 98.8% in assay [3]. Further, the fluorescence slope was -0.286 (inactive) in assay [4] and 0.006 (inactive) in assay [6]. Further, the NADPH fluorescence slope in assay [5] is -2.5e-05 (inactive).

`CCOC(=O)C1CCN(Cc2ccc(C(=O)OC)cc2)CC1`: the cell count in assay [1] is 462. Besides, the inhibition is -4.3% (inactive) in assay [1], 4.3% (inactive) in assay [3], 0.779% (inactive) in assay [7] and 12.5% (inactive) in assay [8]. Also, the inhibition of aggregation in assay [2] is -0.6% (inactive). Besides, the nuclei count in assay [2] amounted to 97%; in assay [3] it was 85.6%. For the same compound, the figures for the fluorescence slope in assay [4] and in assay [6] were -0.595 (inactive) and 0.0043 (inactive), respectively. Also, in assay [5], the NADPH fluorescence slope is -4.2e-05 (inactive).

Consider `COC(=O)c1cc(OC)c(OC)cc1NC(=O)CC1CCCCC1`, for which the cell count in assay [1] came to 291. Further, the inhibition was -8.9% (inactive) in assay [1], 36.1% (inactive) in assay [3], 11.3% (inactive) in assay [7] and 11.2% (inactive) in assay [8]. Further, the inhibition of aggregation in assay [2] was 0.4% (inactive). Besides, the nuclei count in assay [2] was 84.5%; in assay [3] it was 73.5%. Further, the fluorescence slope is -0.558 (inactive) in assay [4] and 0.00549 (inactive) in assay [6]. Moreover, the NADPH fluorescence slope in assay [5] is -2.3e-05 (inactive).

Regarding `Cc1ccc(C(C)C)c(OCc2nnc(SCC(=O)Nc3ncc(C)s3)n2C)c1`, in assay [1], the cell count is 663. Besides, the inhibition in assay [1] was 0.5% (inactive); in assay [3], -36.3% (inactive); in assay [7] it was 9.43% (inactive); in assay [8], 12.4% (inactive). Also, the inhibition of aggregation in assay [2] was -35.5% (inactive). In addition, the nuclei count in assay [2] and in assay [3] was 108% throughout. The fluorescence slope in assay [4] was -0.545 (inactive); in assay [6] it was 0.00564 (inactive). The NADPH fluorescence slope in assay [5] is -3.2e-05 (inactive).

Consider `COC(=O)c1cc(Oc2ccc(C(=O)OC)cc2N)cc(C(=O)OC)c1`, for which, in assay [1], the cell count amounted to 278. Also, the inhibition in assay [1] is -12.5% (inactive); in assay [3], -19% (inactive); in assay [7] it was -3.38% (inactive); in assay [8] it was 8.08% (inactive). The inhibition of aggregation in assay [2] was 1% (inactive). The figures for the nuclei count in assay [2] and in assay [3] were 106% and 108%, respectively. Further, the fluorescence slope in assay [4] was -0.467 (inactive); in assay [6], 0.00407 (inactive). Besides, the NADPH fluorescence slope in assay [5] was -0.000384 (inactive).

Regarding `O=C(COc1ncnc2ccccc12)NCc1ccc2c(c1)OCO2`, the cell count in assay [1] was 345. The inhibition in assay [1] was -1.6% (inactive); in assay [3] it was -38.6% (inactive); in assay [7], 15.1% (inactive); in assay [8], 16.2% (inactive). Moreover, the inhibition of aggregation in assay [2] is -8.2% (inactive). In addition, the nuclei count in assay [2] worked out at 101%; in assay [3], 105%. Besides, the figures for the fluorescence slope in assay [4] and in assay [6] were -0.584 (inactive) and 0.00352 (inactive), respectively. In addition, the NADPH fluorescence slope in assay [5] was -5e-06 (inactive).

In the case of `Cc1nnc(SCC(=O)Nc2ccc3c(c2)OCCO3)n1CC1CCCO1` (centres undefined), the cell count in assay [1] worked out at 662. Moreover, the inhibition in assay [1] was -5% (inactive); in assay [3] it was -39.4% (inactive); in assay [7], 14.8% (inactive); in assay [8] it was 7.29% (inactive). Further, the inhibition of aggregation in assay [2] was -0.8% (inactive). Moreover, the nuclei count in assay [2] amounted to 105%; in assay [3], 114%. The fluorescence slope in assay [4] is -0.341 (inactive); in assay [6], 0.00537 (inactive). Also, in assay [5], the NADPH fluorescence slope is -5.6e-05 (inactive).

For the compound `Clc1ccc(SCCCCn2ccnc2)cc1`, the cell count in assay [1] is 289. The inhibition was -10.4% (inactive) in assay [1], -114% (inactive) in assay [3], -17.8% (inactive) in assay [7] and -10.6% (inactive) in assay [8]. Moreover, in assay [2], the inhibition of aggregation is 0.8% (inactive). The nuclei count amounted to 101% in assay [2] and 115% in assay [3]. Also, the values for the fluorescence slope in assay [4] and in assay [6] were -0.306 (inactive) and 0.00775 (inactive), respectively. Besides, the NADPH fluorescence slope in assay [5] was -1.2e-05 (inactive).

`Cc1nn(-c2ccc(F)cc2)c2sc(C(=O)OCC(=O)N3CCC(C)CC3)cc12`: the cell count in assay [1] was 359. Further, the inhibition in assay [1] is -4.2% (inactive); in assay [3] it was 0.8% (inactive); in assay [7], -2.34% (inactive); in assay [8], -1.01% (inactive). The inhibition of aggregation in assay [2] was -8.8% (inactive). In addition, the results for the nuclei count in assay [2] and in assay [3] were 95.7% and 106%, respectively. Also, the fluorescence slope in assay [4] was -0.514 (inactive); in assay [6] it was 0.00495 (inactive). For the same compound, the NADPH fluorescence slope in assay [5] is -3.9e-05 (inactive).

Turning to `COC(=O)c1sc(S(=O)(=O)Nc2ccc3cn[nH]c3c2)c(C(=O)OC)c1C`, the cell count in assay [1] came out at 392. Further, the inhibition in assay [1] is 1% (inactive); in assay [3], -83.8% (inactive); in assay [7] it was 13.4% (inactive); in assay [8] it was 31.2% (inactive). For the same compound, the inhibition of aggregation in assay [2] is 23.4% (inactive). The nuclei count was 80% in assay [2] and 100% in assay [3]. Moreover, the results for the fluorescence slope in assay [4] and in assay [6] were -0.533 (inactive) and 0.0043 (inactive), respectively. The NADPH fluorescence slope in assay [5] is 5.3e-06 (inactive).

In the case of `CC1C(c2ccccc2)N(C)CCC12NC(=O)NC2=O` (centres undefined), in assay [1], the cell count was 315. For the same compound, the inhibition was -0.8% (inactive) in assay [1], -43% (inactive) in assay [3], -0.144% (inactive) in assay [7] and 3.49% (inactive) in assay [8]. In assay [2], the inhibition of aggregation is -12.3% (inactive). In addition, the nuclei count in assay [2] worked out at 108%; in assay [3] it was 135%. Also, the fluorescence slope in assay [4] is -0.397 (inactive); in assay [6] it was 0.00604 (inactive). The NADPH fluorescence slope in assay [5] was 6.4e-05 (inactive).

In the case of `COC(=O)Cc1c(C)nc2nc(-c3ccccc3)[nH]n2c1=O`, in assay [1], the cell count is 615. Further, the inhibition was 1.9% (inactive) in assay [1], -15.7% (inactive) in assay [3], 0.882% (inactive) in assay [7] and 6.76% (inactive) in assay [8]. The inhibition of aggregation in assay [2] is 18.9% (inactive). The nuclei count in assay [2] was determined as 68%; in assay [3], 97.2%. Further, the values for the fluorescence slope in assay [4] and in assay [6] were -0.474 (inactive) and 0.00459 (inactive), respectively. Also, in assay [5], the NADPH fluorescence slope was -9.1e-06 (inactive).

Consider `COc1ccc(-c2cc(C(F)(F)F)nc(SCC(=O)NCc3ccco3)n2)cc1OC`, for which the cell count in assay [1] amounted to 614. Moreover, the inhibition in assay [1] is -9.9% (inactive); in assay [3], -20.4% (inactive); in assay [7], 24.6% (inactive); in assay [8], 23.2% (inactive). In addition, the inhibition of aggregation in assay [2] was -5.9% (inactive). Also, the nuclei count in assay [2] is 94%; in assay [3] it was 103%. Further, the fluorescence slope in assay [4] was -0.304 (inactive); in assay [6] it was 0.00529 (inactive). Also, the NADPH fluorescence slope in assay [5] was -1.1e-05 (inactive).

As for `O=C(/C=N/O)Nc1cccnc1`, in assay [1], the cell count came to 351. Further, the inhibition in assay [1] was -10.2% (inactive); in assay [3], 57.2% (inactive); in assay [7], 21.9% (inactive); in assay [8], 26.5% (inactive). In addition, in assay [2], the inhibition of aggregation was 17.5% (inactive). The nuclei count in assay [2] is 86%; in assay [3], 98.5%. Also, the fluorescence slope in assay [4] was -0.552 (inactive); in assay [6], 0.00502 (inactive). Also, the NADPH fluorescence slope in assay [5] was -2.2e-05 (inactive).
